Results as given in ChEMBL document CHEMBL3779826, “Converting maslinic acid into an effective inhibitor of acylcholinesterases” (Eur J Med Chem, 2015).
pIC50, pKi: −log10 of the molar value.

Key:
Acetylcholinesterase = Acetylcholinesterase (Electrophorus electricus, UniProt O42275); experiment: Inhibition of Electrophorus electricus AChE using acetylthiocholine iodide as substrate preincubated for 20mins before the addition of substrate by Ellman's method; conditions: for pKi: read-out: Ki
[1] = biological target: Acetylcholinesterase (Electrophorus electricus) (UniProt O42275); experiment: Mixed type inhibition of Electrophorus electricus AChE by Lineweaver-Burk plot analysis
Chain of Acetylcholinesterase (Electrophorus electricus) (O42275 24-633 limits assumed): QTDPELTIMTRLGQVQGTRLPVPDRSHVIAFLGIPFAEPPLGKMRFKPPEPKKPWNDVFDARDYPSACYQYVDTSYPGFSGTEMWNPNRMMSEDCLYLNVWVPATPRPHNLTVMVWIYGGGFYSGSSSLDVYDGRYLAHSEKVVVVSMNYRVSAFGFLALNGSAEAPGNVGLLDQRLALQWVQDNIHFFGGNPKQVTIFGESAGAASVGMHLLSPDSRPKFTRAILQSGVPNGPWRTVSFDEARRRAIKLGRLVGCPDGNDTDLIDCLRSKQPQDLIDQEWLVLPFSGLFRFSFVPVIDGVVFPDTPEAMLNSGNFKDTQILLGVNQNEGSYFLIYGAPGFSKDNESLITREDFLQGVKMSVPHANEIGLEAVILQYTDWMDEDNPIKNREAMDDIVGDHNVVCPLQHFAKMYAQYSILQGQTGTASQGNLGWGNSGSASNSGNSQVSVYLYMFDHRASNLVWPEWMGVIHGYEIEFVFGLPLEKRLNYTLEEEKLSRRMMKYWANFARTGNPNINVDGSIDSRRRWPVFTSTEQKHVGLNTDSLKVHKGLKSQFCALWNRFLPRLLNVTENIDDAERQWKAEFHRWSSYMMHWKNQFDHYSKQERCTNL
How it was run: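 Ellman kinetics at 30 °C in pH 8.0 Tris-HCl with DTNB. Enzyme plus inhibitor (3 concentrations and a water blank) was preincubated for 20 min, then ATChI was added at 0.9375, 0.625, 0.325 or 0.1875 mM. A415 was read every minute for 30 min, in triplicate. Mode, Ki and Ki' came from Lineweaver-Burk, Dixon and Cornish-Bowden plots.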

Cholinesterase = Cholinesterase (Equus caballus, UniProt P81908); experiment: Inhibition of equine serum BChE using butyrylthiocholine iodide as substrate preincubated for 20mins before the addition of substrate by Ellman's method; conditions: for pKi: read-out: Ki
Chain of Cholinesterase (P81908 whole entry): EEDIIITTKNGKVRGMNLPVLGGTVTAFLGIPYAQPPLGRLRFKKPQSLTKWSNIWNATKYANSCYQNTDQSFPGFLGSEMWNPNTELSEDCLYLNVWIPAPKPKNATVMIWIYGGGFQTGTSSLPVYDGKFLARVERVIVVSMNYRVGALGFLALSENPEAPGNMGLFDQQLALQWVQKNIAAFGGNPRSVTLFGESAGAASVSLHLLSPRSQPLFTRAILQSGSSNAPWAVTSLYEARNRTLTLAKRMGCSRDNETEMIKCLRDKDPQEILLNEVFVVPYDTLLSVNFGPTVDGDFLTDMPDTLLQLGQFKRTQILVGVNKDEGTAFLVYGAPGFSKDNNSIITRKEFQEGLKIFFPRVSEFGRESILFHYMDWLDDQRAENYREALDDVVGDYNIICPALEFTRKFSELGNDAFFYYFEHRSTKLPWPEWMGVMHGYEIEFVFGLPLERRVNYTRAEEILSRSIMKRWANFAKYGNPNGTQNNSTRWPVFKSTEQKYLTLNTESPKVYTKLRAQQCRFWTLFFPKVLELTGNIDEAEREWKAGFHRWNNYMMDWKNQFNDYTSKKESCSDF

[2] = biological target: Cholinesterase (Equus caballus) (UniProt P81908); experiment: Inhibition of equine serum BChE at 40 uM using butyrylthiocholine iodide as substrate preincubated for 20mins before the addition of substrate by Ellman's method
Chain of Cholinesterase (Equus caballus) (P81908 whole entry): as above
How it was run: (§1)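 Ellman assay: enzyme in Tris-HCl pH 8.0 with NaN3, plus DTNB (3 mM stock with NaCl and MgCl2), was preincubated with compound at 30 °C for 20 min. Thiocholine substrate was then added and absorbance at 415 nm recorded at 30 °C for 30 min at 1-min intervals, in triplicate. Residual DMSO below 0.5%.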

[3] = biological target: Carbonic anhydrase 2 (Bos taurus) (UniProt P00921); experiment: Inhibition of bovine erythrocte carbonic anhydrase 2 at 40 uM
Chain of Carbonic anhydrase 2 (Bos taurus) (P00921 2-260 limits assumed): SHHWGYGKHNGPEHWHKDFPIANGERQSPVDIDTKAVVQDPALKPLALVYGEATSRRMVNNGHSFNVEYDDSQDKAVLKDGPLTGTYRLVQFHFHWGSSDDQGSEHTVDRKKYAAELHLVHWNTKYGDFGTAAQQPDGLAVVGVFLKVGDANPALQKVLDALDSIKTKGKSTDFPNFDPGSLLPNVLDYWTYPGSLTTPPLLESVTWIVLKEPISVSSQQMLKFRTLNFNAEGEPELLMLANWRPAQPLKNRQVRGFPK

Candida antarctica [4] = experiment: Inhibition of Candida antarctica lipase at 40 uM using 4-NA as substrate preincubated for 20 mins before the addition of substrate
How it was run: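 Candida antarctica lipase (stock 2.003 U/ml) in 50 mM Tris-HCl pH 8.0, preincubated with compound at 37 °C for 20 min. Reaction started with 4-NA; absorbance at 415 nm followed at 37 °C for 10 min at 1 min intervals. Relative inhibition taken as the ratio of linear-range slopes, compound over blank.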

[5] = biological target: Acetylcholinesterase (Electrophorus electricus) (UniProt O42275); conditions: 40 uM
[6] = biological target: Acetylcholinesterase (Electrophorus electricus) (UniProt O42275); experiment: Inhibition of Electrophorus electricus AChE at 5 uM using acetylthiocholine iodide as substrate preincubated for 20mins before the addition of substrate by Ellman's method; how it was run: as §1
[7] = biological target: Cholinesterase (Equus caballus) (UniProt P81908); experiment: Inhibition of equine serum BChE at 5 uM using butyrylthiocholine iodide as substrate preincubated for 20mins before the addition of substrate by Ellman's method; how it was run: as §1
[8] = biological target: Carbonic anhydrase 2 (Bos taurus) (UniProt P00921); experiment: Inhibition of bovine erythrocte carbonic anhydrase 2 at 5 uM
Candida antarctica [9] = experiment: Inhibition of Candida antarctica lipase at 5 uM using 4-NA as substrate preincubated for 20 mins before the addition of substrate
How it was run: (§2)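 Candida antarctica lipase in 50 mM Tris-HCl pH 8.0 was preincubated with compound at 37 °C for 20 min. Reaction started with 4-NA ([…] as added). Absorbance at 415 nm was read kinetically at 37 °C for 10 min at 1-min intervals. Relative inhibition was taken as the ratio of linear-range slopes, compound over blank.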

[10] = biological target: Acetylcholinesterase (Electrophorus electricus) (UniProt O42275); experiment: Inhibition of Electrophorus electricus AChE at 3 uM using acetylthiocholine iodide as substrate preincubated for 20mins before the addition of substrate by Ellman's method; how it was run: as §1
[11] = biological target: Cholinesterase (Equus caballus) (UniProt P81908); experiment: Inhibition of equine serum BChE at 3 uM using butyrylthiocholine iodide as substrate preincubated for 20mins before the addition of substrate by Ellman's method; how it was run: as §1
[12] = biological target: Carbonic anhydrase 2 (Bos taurus) (UniProt P00921); experiment: Inhibition of bovine erythrocte carbonic anhydrase 2 at 3 uM
Candida antarctica [13] = experiment: Inhibition of Candida antarctica lipase at 3 uM using 4-NA as substrate preincubated for 20 mins before the addition of substrate; how it was run: as §2
[14] = Cytotoxic activity against mouse NIH/3T3 cells by SRB assay; assay type: cell-based; conditions: NIH3T3
How it was run: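 Mouse embryonic fibroblasts grown as monolayers in RPMI 1640 with 10% heat-inactivated FBS and penicillin/streptomycin at 37 °C under 5% CO2. Cytotoxicity read by photometric sulforhodamine-B microculture colorimetric assay, reported as IC50.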

[15] = biological target: Cholinesterase (Equus caballus) (UniProt P81908); experiment: Inhibition of equine serum BChE at 10 uM using butyrylthiocholine iodide as substrate preincubated for 20mins before the addition of substrate by Ellman's method; how it was run: as §1
[16] = biological target: Carbonic anhydrase 2 (Bos taurus) (UniProt P00921); experiment: Inhibition of bovine erythrocte carbonic anhydrase 2 at 10 uM
Candida antarctica [17] = experiment: Inhibition of Candida antarctica lipase at 10 uM using 4-NA as substrate preincubated for 20 mins before the addition of substrate; how it was run: as §2
[18] = biological target: Acetylcholinesterase (Electrophorus electricus) (UniProt O42275); conditions: 10 uM
[19] = biological target: Cholinesterase (Equus caballus) (UniProt P81908); experiment: Mixed type inhibition of equine serum BChE by Lineweaver-Burk plot analysis

Chain of Acetylcholinesterase (O42275 whole entry): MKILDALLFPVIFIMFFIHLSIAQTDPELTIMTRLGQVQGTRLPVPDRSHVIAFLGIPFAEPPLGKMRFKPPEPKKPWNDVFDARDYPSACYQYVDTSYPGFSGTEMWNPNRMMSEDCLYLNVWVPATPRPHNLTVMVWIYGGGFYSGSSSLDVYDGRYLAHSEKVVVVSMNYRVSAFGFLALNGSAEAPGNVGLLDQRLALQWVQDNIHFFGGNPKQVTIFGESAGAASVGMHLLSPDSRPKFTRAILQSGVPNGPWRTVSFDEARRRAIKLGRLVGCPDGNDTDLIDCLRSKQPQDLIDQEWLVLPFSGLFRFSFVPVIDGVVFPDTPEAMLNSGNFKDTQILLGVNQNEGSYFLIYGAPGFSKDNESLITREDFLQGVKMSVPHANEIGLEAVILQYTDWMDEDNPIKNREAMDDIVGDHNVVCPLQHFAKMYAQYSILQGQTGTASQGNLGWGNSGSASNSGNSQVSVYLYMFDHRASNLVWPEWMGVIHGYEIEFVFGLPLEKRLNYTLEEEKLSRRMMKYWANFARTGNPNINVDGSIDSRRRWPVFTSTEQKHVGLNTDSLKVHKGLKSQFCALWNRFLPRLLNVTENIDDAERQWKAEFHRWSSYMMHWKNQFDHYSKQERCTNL

Row | SMILES | pIC50 (Acetylcholinesterase) | pKi (Acetylcholinesterase) | Kiuc [1] [µM] | pKi (Cholinesterase) | inhibition [10] [%] | inhibition [11] [%] | inhibition [12] [%] | inhibition (Candida antarctica [13]) [%] | further results
1 | CC1(C)CC[C@]2(C(=O)OCCCBr)CC[C@]3(C)C(=CC[C@@H]4[C@@]5(C)C[C@@H](O)[C@H](O)C(C)(C)[C@@H]5CC[C@]43C)[C@@H]2C1 | 4.51 | 4.46 | 24.4 | < 4.10 | – | – | – | – | inhibition [2]: 16%; inhibition [3]: 1%; inhibition (Candida antarctica [4]): 18%; inhibition [5]: 39%
2 | CC1(C)CC[C@]2(C(=O)OCCCCCl)CC[C@]3(C)C(=CC[C@@H]4[C@@]5(C)C[C@@H](O)[C@H](O)C(C)(C)[C@@H]5CC[C@]43C)[C@@H]2C1 | 4.98 | 5.77 | – | < 5.00 | – | – | – | – | inhibition [6]: 79%; inhibition [7]: 0%; inhibition [8]: 0%; inhibition (Candida antarctica [9]): 0%
3 | CC1(C)CC[C@]2(C(=O)OC/C=C\CCl)CC[C@]3(C)C(=CC[C@@H]4[C@@]5(C)C[C@@H](O)[C@H](O)C(C)(C)[C@@H]5CC[C@]43C)[C@@H]2C1 | 4.75 | 4.65 | 9.38 | < 4.10 | – | – | – | – | inhibition [2]: 7%; inhibition [3]: 1%; inhibition (Candida antarctica [4]): 0%; inhibition [5]: 79%
4 | CC1(C)CC[C@]2(C(=O)OCc3ccc(Cl)cc3Cl)CC[C@]3(C)C(=CC[C@@H]4[C@@]5(C)C[C@@H](O)[C@H](O)C(C)(C)[C@@H]5CC[C@]43C)[C@@H]2C1 | 5.33 | 5.69 | 9.24 | < 5.22 | 43 | 0 | 0 | 0 | pIC50 [14]: 4.76
5 | CC1(C)CC[C@]2(C(=O)OCCCI)CC[C@]3(C)C(=CC[C@@H]4[C@@]5(C)C[C@@H](O)[C@H](O)C(C)(C)[C@@H]5CC[C@]43C)[C@@H]2C1 | 4.99 | 5.22 | 13.4 | < 4.70 | – | – | – | – | inhibition [15]: 0%; inhibition [16]: 6%; inhibition (Candida antarctica [17]): 0%; inhibition [18]: 51%
6 | CCCCCCOC(=O)[C@]12CCC(C)(C)C[C@H]1C1=CC[C@@H]3[C@@]4(C)C[C@@H](O)[C@H](O)C(C)(C)[C@@H]4CC[C@@]3(C)[C@]1(C)CC2 | 5.36 | 5.32 | 5.11 | < 5.22 | 62 | 0 | 0 | 0 | –
7 | CC1(C)CC[C@]2(C(=O)O)CC[C@]3(C)C(=CC[C@@H]4[C@@]5(C)C[C@@H](O)[C@H](O)C(C)(C)[C@@H]5CC[C@]43C)[C@@H]2C1 [MASLINIC ACID] | – | < 4.00 | – | < 4.00 | – | – | – | – | pIC50 [14]: 4.78
8 | CC1(C)CC[C@]2(C(=O)O)CC[C@]3(C)C(=CC[C@@H]4[C@@]5(C)C[C@H](O)[C@H](O)C(C)(C)[C@@H]5CC[C@]43C)[C@@H]2C1 [AUGUSTIC ACID] | – | < 4.52 | – | 4.45 | – | – | – | – | pIC50 (Cholinesterase): 4.78; Kiuc [19]: 10.6 µM
9 | CCCOC(=O)[C@]12CCC(C)(C)C[C@H]1C1=CC[C@@H]3[C@@]4(C)C[C@@H](O)[C@H](O)C(C)(C)[C@@H]4CC[C@@]3(C)[C@]1(C)CC2 | 5.06 | 4.77 | 15.4 | < 5.22 | 56 | 0 | 0 | 0 | –
